Results as given in ChEMBL document CHEMBL1126288, “Pyrimido[1,6-a]benzimidazoles: a new class of DNA gyrase inhibitors” (1992).
≈ marks a conversion by molar mass, not a printed value.

Columns and labels:
Bacillus subtilis = experiment: In vitro for antibacterial activity against Bacillus subtilis ATCC 585369; format: functional
Escherichia coli [1] = experiment: In vitro for antibacterial activity against Escherichia coli 1527E (Ec(C)); format: functional
[2] = target: DNA gyrase (Escherichia coli) (UniProt P0AES6+P0AES4); experiment: Inhibitory activity against Escherichia coli DNA gyrase (represented as MNEC); format: protein-complex assay
How it was run: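 Supercoiling assay. Gyrase subunits mixed equimolar and reconstituted to A2B2 for 30 min at 25 °C. Compound 0.1–100 µg/mL, 37 °C, 30 min. Read on 0.8% agarose gel; MNEC = highest concentration leaving all DNA fully supercoiled.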

Pseudomonas aeruginosa = experiment: In vitro for antibacterial activity against Pseudomonas aeruginosa 799/61; format: functional
Micrococcus luteus = experiment: In vitro for antibacterial activity against Micrococcus luteus ATCC 8340; format: functional
[3] = system: Staphylococcus haemolyticus; experiment: In vitro for antibacterial activity against Staphylococcus haemolyticus 75 (quinolone-resistant); format: functional
Enterobacter cloacae = experiment: In vitro for antibacterial activity against Enterobacter cloacae P99; format: functional
Escherichia coli [4] = experiment: In vitro for antibacterial activity against Escherichia coli 1346 (Ec(A)); format: functional
Escherichia coli [5] = experiment: In vitro for antibacterial activity against Escherichia coli B (Ec(B)); format: functional
Staphylococcus aureus = experiment: In vitro for antibacterial activity against Staphylococcus aureus 887; format: functional
Klebsiella oxytoca = experiment: In vitro for antibacterial activity against Klebsiella oxytoca 1082E; format: functional

Structure (SMILES) | MIC (Bacillus subtilis) [µg/mL] | MIC (Escherichia coli [1]) [µg/mL] | MNEC [2] [µg/mL] | MIC (Pseudomonas aeruginosa) [µg/mL] | MIC (Micrococcus luteus) [µg/mL] | MIC [3] [µg/mL] | MIC (Enterobacter cloacae) [µg/mL] | MIC (Escherichia coli [4]) [µg/mL] | MIC (Escherichia coli [5]) [µg/mL] | MIC (Staphylococcus aureus) [µg/mL] | MIC (Klebsiella oxytoca) [µg/mL]
Nn1c(=O)cc2n(C3CC3)c3cc(N4CCNCC4)c(F)cc3n2c1=O | 4 (≈ 11.2 µM) | 2 (≈ 5.58 µM) | 0.2 | 8 (≈ 22.3 µM) | > 64 | > 64 | 2 (≈ 5.58 µM) | 1 (≈ 2.79 µM) | 0.25 (≈ 0.698 µM) | 64 (≈ 179 µM) | 4 (≈ 11.2 µM)
O=c1cc2n(C3CC3)c3cc(N4CCNCC4)c(F)cc3n2c(=O)n1O | 4 (≈ 11.1 µM) | 2 (≈ 5.57 µM) | 1 | 2 (≈ 5.57 µM) | 8 (≈ 22.3 µM) | > 64 | 1 (≈ 2.78 µM) | < 0.25 | < 0.25 | > 64 | 1 (≈ 2.78 µM)
CN1CCN(c2cc3c(cc2F)n2c(=O)[nH]c(=O)cc2n3C2CC2)CC1 | 4 (≈ 11.2 µM) | 2 (≈ 5.6 µM) | 1 | 32 (≈ 89.5 µM) | > 32 | > 32 | 4 (≈ 11.2 µM) | 2 (≈ 5.6 µM) | 0.25 (≈ 0.7 µM) | 16 (≈ 44.8 µM) | 8 (≈ 22.4 µM)
CCn1c2cc(N3CCNCC3)c(F)cc2c2c(N)ncnc21 |  | > 128 | 5 | > 128 |  | > 128 | > 128 | 64 (≈ 204 µM) | 16 (≈ 50.9 µM) | > 128 | > 128
CCn1cc(C(=O)O)c(=O)c2cc(F)c(N3CCNCC3)cc21 [NORFLOXACIN] | 1 (≈ 3.13 µM) | 0.12 (≈ 0.376 µM) |  | 1 (≈ 3.13 µM) | 32 (≈ 100 µM) | > 64 | 0.25 (≈ 0.783 µM) | 0.12 (≈ 0.376 µM) | 0.12 (≈ 0.376 µM) | 4 (≈ 12.5 µM) | 0.25 (≈ 0.783 µM)
CCn1c2cc(N3CCNCC3)c(F)cc2n2c(=O)[nH]c(=O)cc12 | 64 (≈ 193 µM) | > 64 | 1 | > 64 | > 64 |  | 64 (≈ 193 µM) | 16 (≈ 48.3 µM) | 8 (≈ 24.1 µM) | > 64 | > 64
CN1CCN(c2cc3c(cc2F)n2c(=O)n(O)c(=O)cc2n3C2CC2)CC1 | 2 (≈ 5.36 µM) | 0.12 (≈ 0.321 µM) | 1 | 2 (≈ 5.36 µM) | 32 (≈ 85.7 µM) | 32 (≈ 85.7 µM) | 0.12 (≈ 0.321 µM) | < 0.03 | < 0.03 | 4 (≈ 10.7 µM) | 0.25 (≈ 0.67 µM)
CCn1c2cc(N3CCN(C)CC3)c(F)cc2n2c(=O)[nH]c(=O)cc12 | 16 (≈ 46.3 µM) | 32 (≈ 92.7 µM) | 2 | > 32 | > 32 |  | 16 (≈ 46.3 µM) | 16 (≈ 46.3 µM) | 2 (≈ 5.79 µM) | > 32 | > 32
CCn1c2cc(N3CCN(C)CC3)c(F)cc2n2c(=O)nc(N)cc12 | > 32 | > 32 | > 10 | > 32 | > 32 | > 32 | > 32 | > 32 | > 32 | > 32 | > 32
CN(C)n1c(=O)cc2n(C3CC3)c3cc(N4CCNCC4)c(F)cc3n2c1=O | 4 (≈ 10.4 µM) | 32 (≈ 82.8 µM) | 0.5 | 64 (≈ 166 µM) | > 128 | > 128 | 32 (≈ 82.8 µM) | 8 (≈ 20.7 µM) | 1 (≈ 2.59 µM) | 16 (≈ 41.4 µM) | 32 (≈ 82.8 µM)
O=c1cc2n(C3CC3)c3cc(N4CCNCC4)c(F)cc3n2c(=O)[nH]1 | 8 (≈ 23.3 µM) | 8 (≈ 23.3 µM) | 0.2 | 32 (≈ 93.2 µM) | > 32 |  | 8 (≈ 23.3 µM) | 2 (≈ 5.82 µM) | 0.5 (≈ 1.46 µM) | > 32 | 16 (≈ 46.6 µM)
CN1CCN(c2c(F)cc3c(=O)c(C(=O)O)cn(CCF)c3c2F)CC1 [FLEROXACIN] | 0.5 (≈ 1.35 µM) | 0.06 (≈ 0.162 µM) |  | 0.5 (≈ 1.35 µM) | 16 (≈ 43.3 µM) | 32 (≈ 86.6 µM) | 0.12 (≈ 0.325 µM) | 0.12 (≈ 0.325 µM) | 0.06 (≈ 0.162 µM) | 2 (≈ 5.42 µM) | 0.12 (≈ 0.325 µM)
CCn1c2cc(N3CCNCC3)c(F)cc2n2c(=O)n(O)c(=O)cc12 | 32 (≈ 92.1 µM) | 32 (≈ 92.1 µM) | 1 | 4 (≈ 11.5 µM) | 32 (≈ 92.1 µM) | > 64 | 8 (≈ 23 µM) | 8 (≈ 23 µM) | 8 (≈ 23 µM) | > 64 | 16 (≈ 46.1 µM)
CNn1c(=O)cc2n(C3CC3)c3cc(N4CCNCC4)c(F)cc3n2c1=O | 8 (≈ 21.5 µM) | 8 (≈ 21.5 µM) | 0.1 | 32 (≈ 85.9 µM) | 128 (≈ 344 µM) | 128 (≈ 344 µM) | 4 (≈ 10.7 µM) | 1 (≈ 2.69 µM) | 0.5 (≈ 1.34 µM) | 16 (≈ 43 µM) | 8 (≈ 21.5 µM)
CCn1c2cc(N3CCN(C)CC3)c(F)cc2n2c(=O)n(O)c(=O)cc12 | 8 (≈ 22.1 µM) | 4 (≈ 11.1 µM) | 1 | 2 (≈ 5.53 µM) | 16 (≈ 44.3 µM) | 16 (≈ 44.3 µM) | 2 (≈ 5.53 µM) | 2 (≈ 5.53 µM) | 1 (≈ 2.77 µM) | 16 (≈ 44.3 µM) | 4 (≈ 11.1 µM)
